Published values pooled from the literature.
Lines come from different studies, so protocols differ.
Target: Prostaglandin G/H synthase 1 (PTGS1, Ovis aries, UniProt P05979)
Observed: enzyme activity
Action: inhibitor
Residues used in one study (P05979 25-600): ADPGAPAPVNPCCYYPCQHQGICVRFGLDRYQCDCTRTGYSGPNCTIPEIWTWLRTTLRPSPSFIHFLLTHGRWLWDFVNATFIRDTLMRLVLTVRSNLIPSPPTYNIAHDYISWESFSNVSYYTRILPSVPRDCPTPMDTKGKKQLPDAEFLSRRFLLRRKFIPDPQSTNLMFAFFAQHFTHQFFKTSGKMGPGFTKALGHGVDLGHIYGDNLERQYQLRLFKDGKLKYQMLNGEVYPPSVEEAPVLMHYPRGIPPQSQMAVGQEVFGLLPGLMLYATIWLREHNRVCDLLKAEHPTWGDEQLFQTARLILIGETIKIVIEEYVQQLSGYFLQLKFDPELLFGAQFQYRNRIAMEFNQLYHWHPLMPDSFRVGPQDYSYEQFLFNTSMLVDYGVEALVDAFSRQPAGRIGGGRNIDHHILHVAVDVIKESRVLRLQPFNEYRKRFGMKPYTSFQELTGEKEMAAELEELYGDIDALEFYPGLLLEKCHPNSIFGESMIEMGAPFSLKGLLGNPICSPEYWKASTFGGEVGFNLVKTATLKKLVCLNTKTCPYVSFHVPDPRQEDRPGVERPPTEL

technique | IC50 | Compound
fluorescence | 29.7 µM | COc1ccc(Nc2c(-c3ccc(S(C)(=O)=O)cc3)nc3cc(C)ccn23)cc1
absorbance | > 100 µM | NS(=O)(=O)c1ccc(-c2ncccc2-c2nc3ccccc3s2)cc1
 | 27.5 µM | CC(C)Cc1ccc(-c2nn(-c3ccc(S(C)(=O)=O)cc3)cc2/C=N/N=c2\[nH]c(-c3ccc(Br)cc3)cs2)cc1
 | 2 µM | CSc1ccc(/C=C2\C=C(CC(=O)NS(=O)(=O)c3ccc4ccccc4c3)c3cc(F)ccc32)cc1
fluorescence | 40.2 µM | Cc1cccc2nc(-c3ccc(S(C)(=O)=O)cc3)c(Nc3ccc(F)cc3)n12
absorbance | 8.23 µM | COc1ccc(F)c(-c2ccccc2OC)c1
 | 0.7 to 1 µM | CSc1ccc(/C=C2\C=C(CC(=O)NS(=O)(=O)C(F)(F)F)c3cc(F)ccc32)cc1
absorbance | 9.99 µM | COc1ccccc1-c1ccc(F)c(C(F)(F)F)c1
absorbance | > 100 µM | Cc1ccc(-c2nc3ccccc3s2)c(-c2ccc(S(N)(=O)=O)cc2)c1
fluorescence | 35.6 µM | Cc1cccn2c(Nc3ccccc3)c(-c3ccc(S(C)(=O)=O)cc3)nc12
 | 2 µM | CSc1ccc(/C=C2\C=C(CC(=O)NS(=O)(=O)c3ccc(Cl)s3)c3cc(F)ccc32)cc1
fluorescence | 35.6 µM | Cc1ccc(Nc2c(-c3ccc(S(C)(=O)=O)cc3)nc3c(C)cccn23)cc1
 | 38.5 µM | CS(=O)(=O)c1ccc(-n2cc(/C=N/N=c3\[nH]c(-c4ccc([N+](=O)[O-])cc4)cs3)c(-c3ccc([N+](=O)[O-])cc3)n2)cc1
absorbance | > 100 µM | CS(=O)(=O)c1ccc(-c2ncccc2-c2nc3ccccc3s2)cc1
absorbance | 10.8 µM | COc1ccccc1-c1ccc(F)c(OC(F)(F)F)c1
absorbance | 21.8 µM | C[C@@H]1O[C@@H](O[C@H]2[C@H](Oc3c(-c4ccc(O)cc4)oc4cc(O)cc(O)c4c3=O)O[C@H](CO[C@@H]3O[C@H](CO)[C@@H](O)[C@H](O)[C@H]3O)[C@@H](O)[C@@H]2O)[C@H](O)[C@H](O)[C@H]1O
 | 34.4 µM | CC(C)Cc1ccc(-c2nn(-c3ccc(S(C)(=O)=O)cc3)cc2/C=N/N=c2\[nH]c(-c3ccc([N+](=O)[O-])cc3)cs2)cc1
absorbance | 10.2 µM | O=[N+]([O-])c1cccc(-c2ccccc2F)c1F
fluorescence | 16.5 µM | COc1ccc(Nc2c(-c3ccc(S(C)(=O)=O)cc3)nc3ccccn23)cc1
 | 68.2 µM | CS(=O)(=O)c1ccc(-n2cc(C=N/N=c3\[nH]c(-c4ccc(Br)cc4)cs3)c(-c3ccc([N+](=O)[O-])cc3)n2)cc1
fluorescence | 19.6 µM | Cc1ccc(Nc2c(-c3ccc(S(C)(=O)=O)cc3)nc3cccc(C)n23)cc1
absorbance | 11 µM | Fc1ccc(-c2ccccc2F)cc1OC(F)(F)F
 | 24.5 µM | CS(=O)(=O)c1ccc(-n2cc(/C=N/N=c3\[nH]c(-c4ccc([N+](=O)[O-])cc4)cs3)c(-c3ccc(Br)cc3)n2)cc1
fluorescence | 29.4 µM | Cc1cccn2c(Nc3ccc(Cl)cc3)c(-c3ccc(S(C)(=O)=O)cc3)nc12
